Reference: ChEMBL document CHEMBL5143750, “Bisubstrate Inhibitors of Severe Acute Respiratory Syndrome Coronavirus-2 Nsp14 Methyltransferase” (ACS Med Chem Lett, 2022)

Legend:
A549 [1] = experiment: Cytotoxicity against human A549 cells overexpressing ACE2 and TMPRSS2 assessed as cell viability at 50 uM incubated for 48 hrs by MTS assay; assay type: functional; settings: read-out: Activity
Method in brief: (§1)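 A549 AT host cells were used for viability read-out. More than 95% viability at 50 μM was classed as nontoxic. CC50 values came from at least duplicate determinations and were averaged.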

A549 [2] = experiment: Cytotoxicity against human A549 cells overexpressing ACE2 and TMPRSS2 incubated for 48 hrs by MTS assay; assay type: functional; method in brief: as §1
[3] = Metabolic stability in CD-1 mouse plasma at 1 micromol/L measured upto 24 hrs by LC-MS/MS analysis; assay type: ADME, cell-free; settings: dose 1 µmol/L
[4] = Metabolic stability in CD-1 mouse liver S9 fraction assessed as half life at 1 micromol/L in presence of NADPH measured upto 24 hrs by LC-MS/MS analysis; assay type: ADME, subcellular; settings: s9, 24 h, 1 µM, dose 1 µmol/L
[5] = Metabolic stability in human liver S9 fraction assessed as half life at 1 micromol/L in presence of NADPH measured upto 24 hrs by LC-MS/MS analysis; assay type: ADME, subcellular; settings: s9, 24 h, 1 µM, dose 1 µmol/L
[6] = Metabolic stability in human plasma at 1 micromol/L measured upto 24 hrs by LC-MS/MS analysis; assay type: ADME, cell-free; settings: dose 1 µmol/L
Method in brief: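 Compound was incubated in human plasma, and percentage remaining was followed over the incubation. Data are mean ± SD.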

[7] = Metabolic stability in human liver S9 fraction assessed as half life at 1 micromol/L in presence of UDPGA measured upto 24 hrs by LC-MS/MS analysis; assay type: ADME, subcellular; settings: s9, 24 h, 1 µM, dose 1 µmol/L
[8] = target: Replicase polyprotein 1ab (Severe acute respiratory syndrome coronavirus 2) (UniProt P0DTD1); experiment: Stabilization of SARS-CoV-2 NSP14 expressed in Escherichia coli BL21(DE3) assessed as change in melting temperature at 200 uM incubated for 4 mins by SYPRO orange dye based thermal shift assay
[9] = Metabolic stability in CD-1 mouse liver S9 fraction assessed as half life at 1 micromol/L in presence of UDPGA measured upto 24 hrs by LC-MS/MS analysis; assay type: ADME, subcellular; settings: s9, 24 h, 1 µM, dose 1 µmol/L

Nc1ncnc2c1ncn2[C@@H]1O[C@H](C[C@@H](N)CC[C@H](N)C(=O)O)[C@@H](O)[C@H]1O [SINEFUNGIN] showed a viability at 50 µM (A549 [1]) of over 95%.

Compound Nc1ncnn2c([C@@H]3O[C@H](CNS(=O)(=O)c4ccc5ccccc5c4)[C@@H](O)[C@H]3O)ccc12 has a CC50 (A549 [2]) of over 100 µM, a t1/2 at 24 h, 1 µM [3] of over 24 h and a t1/2 [4] of 0.482 h. The t1/2 [5] was 14 h, the t1/2 at 24 h, 1 µM [6] was over 24 h and the t1/2 [7] was over 0.75 h. For the same compound, the ΔTm [8] was over 8 °C and the t1/2 [9] was over 0.75 h.

Work on Nc1ncnc2c1ncn2[C@@H]1O[C@H](CNS(=O)(=O)c2ccc3ccccc3c2)[C@@H](O)[C@H]1O yielded a t1/2 at 24 h, 1 µM [3] of over 24 h, a t1/2 [4] of 4.55 h and a t1/2 [5] of 11.2 h. It also gave a t1/2 at 24 h, 1 µM [6] of over 24 h, a viability at 50 µM (A549 [1]) of over 95% and a t1/2 [7] of over 0.75 h. For the same compound, the ΔTm [8] was over 8 °C and the t1/2 [9] was over 0.75 h.

CCC(CC)COC(=O)[C@H](C)N[P@](=O)(OC[C@H]1O[C@@](C#N)(c2ccc3c(N)ncnn23)[C@H](O)[C@@H]1O)Oc1ccccc1 gave a CC50 (A549 [2]) of 43 µM.

Compound CC(=O)O[C@@H]1[C@H](OC(C)=O)[C@@H](CNS(=O)(=O)c2ccc3ccccc3c2)O[C@H]1n1cnc2c(N)ncnc21 has a CC50 (A549 [2]) of over 100 µM.

For CC(=O)O[C@@H]1[C@H](OC(C)=O)[C@@H](CNS(=O)(=O)c2ccc3ccccc3c2)O[C@H]1c1ccc2c(N)ncnn12, the CC50 (A549 [2]) was 63 µM.

With Nc1ncnc2c1ncn2[C@@H]1O[C@H](CNCc2ccc3ccccc3c2)[C@@H](O)[C@H]1O the viability at 50 µM (A549 [1]) was over 95%.

CC(=O)Nc1ncnc2c1ncn2[C@@H]1O[C@H](CNS(=O)(=O)c2ccc3ccccc3c2)[C@@H](OC(C)=O)[C@H]1OC(C)=O gave a CC50 (A549 [2]) of over 100 µM.

In the case of CC(=O)Nc1ncnc2c1ncn2[C@@H]1O[C@H](CNS(=O)(=O)c2ccc3ccccc3c2)[C@@H](O)[C@H]1O, the CC50 (A549 [2]) was over 100 µM and the ΔTm [8] was over 8 °C.

In the case of CC(C)C(=O)O[C@@H]1[C@H](OC(=O)C(C)C)[C@@H](CNS(=O)(=O)c2ccc3ccccc3c2)O[C@H]1n1cnc2c(N)ncnc21, the CC50 (A549 [2]) was over 100 µM.

For O=c1ccc2ccc(O)cc2o1 [UMBELLIFERONE], the t1/2 [9] was 0.013 h.

With Nc1ncnc2c1ncn2[C@@H]1O[C@H](CNC(=O)c2ccc3ccccc3c2)[C@@H](O)[C@H]1O the viability at 50 µM (A549 [1]) was over 95%.

Compound Nc1ncnc2c1ncn2[C@@H]1O[C@H](CNS(=O)(=O)c2ccc3nc(Cl)ccc3c2)[C@@H](O)[C@H]1O has a viability at 50 µM (A549 [1]) of over 95%.

In the case of Nc1ncnc2c1ncn2[C@@H]1O[C@H](CNS(=O)(=O)c2ccc3cccnc3c2)[C@@H](O)[C@H]1O, the viability at 50 µM (A549 [1]) was over 95%.
